Measured values: ChEMBL document CHEMBL1132966, “Conformationally constrained analogues of diacylglycerol (DAG). 16. How much structural complexity is necessary for recognition and high binding affinity to protein kinase C?” (J Med Chem, 2000)

Legend:
[1] = test system: C3H 10T1/2; test: Tested for inhibition of EGF(epidermal growth factor) to C3H10T1/2 cells.; type: functional; conditions: Mus musculus, read-out: ED50 (the source's name)
Procedure, shortened: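 C3H10T1/2 cells were plated at 2.5×10^5/well in MEM with 10% FBS and grown 2 days at 37 °C, 5% CO2. Cells were pretreated 60 min at 37 °C with ligand in MEM/BSA/25 mM BES pH 7.2 (DMSO <0.1% final). Cells were lysed in NaOH and bound counts measured. Background was taken with 1 μg/well unlabeled EGF. Six concentrations were run in triplicate, and ID50 is the mean of three experiments.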

[2] = test system: COLO 205; test: Tested for growth inhibition against COLO 205 cells.; type: functional; conditions: Homo sapiens
Procedure, shortened: (§1)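 GI50 is interpolated from the NCI cell-panel screen. It is the concentration (M) at which percentage growth is inhibited by 50% in the named line.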

[3] = test system: K562; test: Tested for growth inhibition against Leukemia K-562 cells.; type: functional; conditions: Homo sapiens; procedure, shortened: as §1
[4] = species on record: Homo sapiens; test: Tested for growth inhibition against Breast Hs 578.T.; type: functional; procedure, shortened: as §1
[5] = molecular target: T1, Protein kinase C alpha type (Homo sapiens, UniProt P17252)
[6] = test system: Panel NCI-60 (60 carcinoma cell lines); test: Tested for growth inhibition against MG-MID(full panel of cells); type: functional; conditions: Homo sapiens
Procedure, shortened: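 MG-MID is the calculated mean of the GI50 concentrations (M) across the entire NCI cell panel. Each GI50 is the interpolated concentration (M) giving 50% growth inhibition.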

[7] = molecular target: T1, Protein kinase C alpha type; test: Binding Affinity against protein kinase C alpha

Ki [7] | SMILES | EC50 [1] | other results
– | CCCC(=O)O[C@@H]1[C@@H](C)[C@@]2(O)[C@@H](C=C(CO)C[C@]3(O)C(=O)C(C)=C[C@@H]23)[C@@H]2C(C)(C)[C@]12OC(=O)CCC | 20 nM | –
– | CC(C)C(C/C=C1/CC(CO)(COC(=O)CC(C(C)C)C(C)C)OC1=O)C(C)C (centres undefined) | 170 nM | GI50 [2]: 25 nM; GI50 [3]: 21 nM; GI50 [4]: 26 nM; ED50 [5]: 550 nM; GI50 [6]: 3200 nM
2.3 nM | CCCCCCCCCC(=O)OCC1(CO)C/C(=C/CC(C(C)C)C(C)C)C(=O)O1 (centres undefined) | 1170 nM | GI50 [2]: 18000 nM; GI50 [3]: 9200 nM; GI50 [4]: 27000 nM; ED50 [5]: 660 nM; GI50 [6]: 44000 nM
68 nM | CCCC(=O)OCC1(CO)C/C(=C/C=C(C(C)C)C(C)C)C(=O)O1 (centres undefined) | – | –
3.5 nM | CCCCCCOC(=O)/C=C/[C@]1(CO)C/C(=C/CC(C(C)C)C(C)C)C(=O)O1 | 140 nM | ED50 [5]: 950 nM
– | CC(=O)O[C@@]12C[C@@H](C)[C@@]3(O)[C@@H](C=C(CO)C[C@]4(O)C(=O)C(C)=C[C@@H]34)[C@@H]1C2(C)C [PROSTRATIN] | – | GI50 [2]: 1900 nM; GI50 [4]: 790 nM; GI50 [6]: 7000 nM
51 nM | CCCC(=O)OCC1(CO)C/C(=C\C=C(C(C)C)C(C)C)C(=O)O1 (centres undefined) | – | –
13 nM | CCCCCCCCC/C=C1/CC(CO)(COC(=O)CC(C(C)C)C(C)C)OC1=O (centres undefined) | 370 nM | GI50 [2]: 71 nM; GI50 [3]: 140 nM; GI50 [4]: 58 nM; ED50 [5]: 430 nM; GI50 [6]: 4700 nM
390 nM | CC(=O)OCC1(CO)C/C(=C/C=C(C(C)C)C(C)C)C(=O)O1 (centres undefined) | – | –
8.4 nM | CCCCCC(=O)OCC1(CO)C/C(=C\C=C(C(C)C)C(C)C)C(=O)O1 (centres undefined) | – | –
11 nM | CCCCCCCC/C=C\CCCCCCC/C=C1/C[C@](/C=C/C(=O)OC)(CO)OC1=O | 330 nM | ED50 [5]: 1070 nM
409 nM | CC(=O)OCC1(CO)C/C(=C\C=C(C(C)C)C(C)C)C(=O)O1 (centres undefined) | – | –
24 nM | CCC/C=C1/CC(CO)(COC(=O)CC(C(C)C)C(C)C)OC1=O (centres undefined) | – | –
– | CC(C)C(C/C=C1\CC(CO)(COC(=O)CC(C(C)C)C(C)C)OC1=O)C(C)C (centres undefined) | 140 nM | GI50 [2]: 1600 nM; GI50 [3]: 1500 nM; GI50 [4]: 12000 nM; ED50 [5]: 680 nM
19 nM | CCCC(=O)OCC1(CO)C/C(=C/CC(C(C)C)C(C)C)C(=O)O1 (centres undefined) | 820 nM | ED50 [5]: 1950 nM
7.3 nM | CCCCC/C=C1/CC(CO)(COC(=O)CC(C(C)C)C(C)C)OC1=O (centres undefined) | 130 nM | ED50 [5]: 340 nM

Ki [7] | SMILES | EC50 [1] | other results
5.9 nM | CCCCCCCC(=O)OC[C@]1(CO)C/C(=C\CC(C(C)C)C(C)C)C(=O)O1 | – | –
9.5 nM | CCCCCCCCC/C=C1\CC(CO)(COC(=O)CC(C(C)C)C(C)C)OC1=O (centres undefined) | – | –
29.5 nM | CCCCCCOC(=O)/C=C/[C@]1(CO)C/C(=C\CC(C(C)C)C(C)C)C(=O)O1 | – | –
54 nM | CCCC(=O)OCC1(CO)C/C(=C\CC(C(C)C)C(C)C)C(=O)O1 (centres undefined) | – | –
3.5 nM | CCCCCCCC(=O)OC[C@]1(CO)C/C(=C/CC(C(C)C)C(C)C)C(=O)O1 | – | –
138 nM | C/C=C1\CC(CO)(COC(=O)CC(C(C)C)C(C)C)OC1=O (centres undefined) | – | –
12 nM | CCCCCC(=O)OCC1(CO)C/C(=C/C=C(C(C)C)C(C)C)C(=O)O1 (centres undefined) | – | –
164 nM | C/C=C1/CC(CO)(COC(=O)CC(C(C)C)C(C)C)OC1=O (centres undefined) | – | –
5.9 nM | CCCCCC(=O)OCC1(CO)C/C(=C/CC(C(C)C)C(C)C)C(=O)O1 (centres undefined) | 2220 nM | ED50 [5]: 2330 nM
6.6 nM | CCCCCCCCCC(=O)OCC1(CO)C/C(=C\CC(C(C)C)C(C)C)C(=O)O1 (centres undefined) | – | –
359 nM | CC(=O)OCC1(CO)C/C(=C\CC(C(C)C)C(C)C)C(=O)O1 (centres undefined) | – | –
11 nM | CCCCCC(=O)OCC1(CO)C/C(=C\CC(C(C)C)C(C)C)C(=O)O1 (centres undefined) | – | –
123 nM | CC(=O)OCC1(CO)C/C(=C/CC(C(C)C)C(C)C)C(=O)O1 (centres undefined) | – | –
28 nM | CCC/C=C1\CC(CO)(COC(=O)CC(C(C)C)C(C)C)OC1=O (centres undefined) | – | –
5.5 nM | CCCCC/C=C1\CC(CO)(COC(=O)CC(C(C)C)C(C)C)OC1=O (centres undefined) | – | –
